Compound activity as filed in PubChem BioAssay.
This is a sample that favours compounds with a hit; in the whole collection about 2.9% have one here.
MEKK2 WT-MEK5 – modulators of MEK5 binding to wildtype MEKK2, primary screen, biochemical, multiplex bead flow cytometry, Alexa488-MEK5 | Alexa488-MEK5 binding to MEKK2 WT; actives lie on both sides | actives 1.1% (n = 290,000) | binding response (% of control), % at 10 µM; in the data active means binding response below about 67% or above about 130%
UBC13 inh – UBC13 polyubiquitin chain formation inhibitors, primary screen, biochemical, TR-FRET, uHTS. actives 0.47% (n = 330,000). inhibition, % at 20 µM. Ubiquitin-conjugating enzyme E2 N (Homo sapiens), P61088; in the data active means inhibition above about 45%, passing the limit was not always enough
Target sequence (P61088 whole entry, looked up): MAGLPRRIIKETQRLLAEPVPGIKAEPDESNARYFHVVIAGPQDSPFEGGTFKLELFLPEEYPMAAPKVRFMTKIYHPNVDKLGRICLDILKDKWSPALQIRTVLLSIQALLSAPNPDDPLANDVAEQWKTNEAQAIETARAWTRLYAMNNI
Apaf-1 inh – inhibitors of human Apaf-1 apoptosome, primary screen, biochemical, DEVD-Rh110 fluorescence, uHTS; Apoptotic protease-activating factor 1 (Homo sapiens), O14727; reconstituted apoptosome caspase-3 activity; inhibition, % at 20 µM; actives 0.71% (n = 330,000); active means inhibition of at least 40% at 20 µM;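 further: plate controls were DMSO wells for no effect and DEVD-CHO caspase inhibitor wells for full effect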
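System: reconstituted apoptosome with Apaf-1, cytochrome c, caspase-9, procaspase-3, dATP; Signal: Rh110 fluorescence intensity; Schedule: 30 min compound preincubation, 50 min activation, room temperature; Reagent: cytochrome c trigger plus (Z-DEVD)2-Rh110 caspase-3 substrate.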
MEKK2mut PB1 HTS – MEK5 binding signal on mutant MEKK2 PB1, primary screen, biochemical, multiplex bead flow cytometry, Alexa488-MEK5 | Alexa488-MEK5 binding to MEKK2 mutant | percent response, % at 10 µM | actives 0.35% (n = 290,000) | AID 1530, 2009; in the data active means percent response above about 24%, passing the limit was not always enough
MEKK3 PB1 HTS – modulators of MEKK3-MEK5 PB1 binding, primary screen, biochemical, wildtype MEKK3, multiplex bead flow cytometry, Alexa488-MEK5; Mitogen-activated protein kinase kinase kinase 3 (Homo sapiens), Q99759; bead-based flow cytometry, Alexa488-MEK5 binding to MEKK3; actives lie on both sides; 0 = blocked by unlabeled MEK5, 100 = vehicle; binding response (% of control), % at 10 µM; actives 1.4% (n = 290,000);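 active means binding response more than 3 SD above or below the average of its plate-row segment, actives on both sides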;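 further: Alexa488 bead fluorescence after subtracting the streptavidin-only scavenger bead signal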
MEKK2wt confirm – modulators of MEK5 binding to wildtype MEKK2, confirmation, biochemical, single concentration, multiplex bead flow cytometry | AID 1892, 2009 | binding response (% of control), % at 10 µM | Alexa488-MEK5 binding to MEKK2 WT; actives lie on both sides | shares compounds with MEKK3 PB1 HTS | actives 2.4% (n = 5,900); in the data active means binding response below about 16% or above about 210%; inactive means in between
MEKK2mut confirm – mutant MEKK2 PB1-MEK5 binding signal retest – biochemical, single concentration, multiplex bead flow cytometry, confirmation; shares compounds with MEKK3 PB1 HTS; Alexa488-MEK5 binding to MEKK2 mutant; percent response, % at 10 µM; actives 2% (n = 5,900); in the data active means percent response mostly above about 71%, no sharp cut-off; inactive means mostly below about 38%;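 further: higher means compound restores mutant binding toward wildtype level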
MEKK3-MEK5 inh – MEKK3 wild-type PB1 binding to MEK5, inhibitors, confirmation, biochemical, bead multiplex flow cytometry, single concentration, wildtype | shares compounds with MEKK3 PB1 HTS | AID 1894, 2009 | actives 1.8% (n = 5,900) | Alexa488-MEK5 binding to MEKK3; stronger effect = lower value | binding response (% of control), % at 10 µM;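 active means binding response below 72% of control, or above a set upper limit, though filed actives all read lower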;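 further: 100% = DMSO only wells and 0% = binding blocked by excess unlabeled MEK5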
Starred values were filed as active, the others as inactive; nt = no result given; ! = a repeat was not active; [ ] = remark or other dose.

SMILES	MEKK2 WT-MEK5	UBC13 inh	Apaf-1 inh	MEKK2mut PB1 HTS	MEKK3 PB1 HTS	MEKK2wt confirm	MEKK2mut confirm	MEKK3-MEK5 inh
CC(C)(C)c1ccc(S(=O)(=O)N2CCN(C(=O)C3CCC3)CC2)cc1	107	6	5	5	100	nt	nt	nt
CCOC(=O)Cn1ccc(NC(=O)c2ccc3c(c2)OCO3)n1	104	3	-3	4	104	nt	nt	nt
COCCn1c(=S)[nH]c2cc(C(=O)NCC3CCCO3)ccc2c1=O (centres undefined)	108	-2	-10	5	108	nt	nt	nt
CC1CCCCC1NC(=O)Cn1cc([N+](=O)[O-])ccc1=O (centres undefined)	nt	3	-10	nt	nt	nt	nt	nt
COc1ccc(/C=N/NC(=O)c2[nH]c3ccc(Br)cc3c2-c2ccccc2)cc1	103	-4	-4	0	147*	96	-7	101
CC(OC(=O)CN1C(=O)c2ccccc2C1=O)C(=O)NC1CCCCC1 (centres undefined)	106	6	1	4	105	nt	nt	nt
CC1(OC(=O)C2CCCC2)C(=O)C=C2C=C3CCCN3C=C2C1=O (centres undefined)	98	-7	11	-1	102	nt	nt	nt
N#C/C(=N\Nc1ccc(F)cc1)C(=O)C1CC1	103	-13	2	-2	102	nt	nt	nt
Cc1ccc(CNC(=O)C(=O)NCC(c2ccco2)N2CCOCC2)cc1 (centres undefined)	102	4	-8	0	129*	103	-3	98
CCCOc1ccc(-c2nn(-c3ccccc3)cc2/C=C2\SC(N)=NC2=O)cc1C	96	-1	0	-2	129*	94	-1	104
Cc1cccc(C(=O)Nc2sc3c(c2C(=O)O)CCC3)c1	84	21	-15	-14	75*[inhibitor]	96	-8	98
CCC1(c2ccccc2)NC(=O)N(CC(=O)Nc2ccc(OC)nc2)C1=O (centres undefined)	105	-10	-7	1	102	nt	nt	nt
Cc1ccccc1NC(=O)/C=C/c1cccc(C(F)(F)F)c1	85	1	-1	-8	85	nt	nt	nt
O=C(OCCN=C1NS(=O)(=O)c2ccccc21)c1ccccc1	127	8	-3	7	122*	103	2	104
Cc1ccc(C2CC(c3cccs3)=NN2S(=O)(=O)c2ccc(C)cc2)cc1 (centres undefined)	61*[inhibitor]	5	-6	9	102	94	-1	101
CCCCNC(=O)CNC(=S)N(Cc1ccccc1F)C1CCCCC1	112	-17	1	0	131*	97	-2	102
CNc1nc(-c2c[nH]c3ccccc23)cs1	-4.0*[inhibitor]	-3	7	2	94	-5.0*[inhibitor]	-5	91
C/C(=N/NC(=O)c1ccoc1C)c1ccc(N2CCOCC2)cc1	104	8	-5	1	131*	100	-6	101
CC(C)CC1NC(=O)N(CCCCN2C(=O)c3ccccc3C2=O)C1=O (centres undefined)	121	9	3	4	135*	107	9	109
CN(Cc1ccccc1)S(=O)(=O)c1ccc2c(c1)n(C)c(=O)n2C	1.0*[inhibitor]	-3	4	-41	2.0*[inhibitor]	101	5	103
COc1ccc(C2NCCc3c2[nH]c2ccccc32)cc1CN1CCc2cc(OC)c(OC)cc2C1C (centres undefined)	172*	nt	nt	20	107	216*	81*	117
COc1ccc(N2C(=O)/C(=C/c3cccnc3)NC2=S)cc1	112	-24	8	2	138*	87	-2	99
CCC(C)NC(=O)CN(c1cc(Cl)ccc1OC)S(C)(=O)=O (centres undefined)	114	14	-6	1	140*	99	-6	99
CC(C)Oc1ccc(C(CCNCc2ccc(O)cc2)c2ccccc2)cc1 (centres undefined)	150*	32	13	24*	107	132	13	99
COCCn1c(SCC(=O)Nc2cc(C)on2)nnc1C(C)C	103	7	-1	-2	100	nt	nt	nt
SMILES	MEKK2 WT-MEK5	UBC13 inh	Apaf-1 inh	MEKK2mut PB1 HTS	MEKK3 PB1 HTS	MEKK2wt confirm	MEKK2mut confirm	MEKK3-MEK5 inh
C=CCn1c(=S)sc2c(=O)[nH]cnc21	128	-7	-6	26	133*	103	8	107
CCOc1cc(C)c(Cl)cc1S(=O)(=O)NCc1ccc2c(c1)OCO2	88	2	9	-8	81*[inhibitor]	102	2	103
COc1ccccc1-n1c(CNc2c(C)cccc2C)nnc1SCC(=O)N1CCOCC1	120	nt	nt	5	122*	102	-1	104
CCCSc1cc(NCCOC(C)=O)c([N+](=O)[O-])c2nonc12	94	-19	7	-1	97	nt	nt	nt
COc1ccccc1-c1ccc(SCc2ccccc2)nn1	79	21	-7	-3	73*[inhibitor]	98	-3	101
O=C(NC1CCCCC1)c1ccc(-c2ccccc2)cc1	nt	-7	-5	nt	nt	nt	nt	nt
CC(=O)Oc1ccc(C(=O)Nc2cc(NC(=O)c3ccc(OC(C)=O)cc3)cc(C(=O)NC(C)(C)C)c2)cc1	107	-14	14	-1	103	nt	nt	nt
CC(C)CNC(=O)CN1C(=O)NC(Cc2c[nH]c3ccccc23)C1=O (centres undefined)	76	2	4	-27	67*[inhibitor]	110	9	105
Cc1oc2c(C)c(O)ccc2c(=O)c1-c1cnn(-c2ccccc2)c1	81	14	-4	-12	69*[inhibitor]	97	-4	99
O=C(NCc1ccco1)C1CCN(c2ccc(S(=O)(=O)N3CCOCC3)cc2[N+](=O)[O-])CC1	79	-29	3	-10	71*[inhibitor]	100	-1	102
N#CCCN(C(=O)COC(=O)c1ccc2c(=O)n3c(nc2c1)CCC3)c1ccccc1	102	-1	-5	-5	102	nt	nt	nt
